Test results published in ChEMBL document CHEMBL1155735, “Isolation and bioactivities of constitutents of the roots of Garcinia atroviridis” (J Nat Prod, 2001).
Values after ≈ are worked out from the molar mass of the structure shown. Active and inactive are the calls of the source. No cut-off for these calls is given here.

How the values were obtained:
[1] = test system: Staphylococcus aureus; assay: Antibacterial activity against Staphylococcus aureus at 10 ug/disk by disk diffusion method; assay type: functional; settings: read-out: DIZ
Summary of the method: (§1)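 Disk diffusion, with test compound applied at 10 µg per disk. Streptomycin sulfate served as the reference antibacterial. Procedure followed an earlier report.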

[2] = test system: Bacillus cereus; assay: Antibacterial activity against Bacillus cereus at 10 ug/disk by disk diffusion method; assay type: functional; settings: read-out: DIZ; summary of the method: as §1
[3] = test system: Escherichia coli; assay: Antibacterial activity against Escherichia coli at 10 ug/disk by disk diffusion method; assay type: functional; summary of the method: as §1
[4] = test system: Aspergillus ochraceus; assay: Antifungal activity against Aspergillus ochraceus at 10 ug/disk by disk diffusion method; assay type: functional, organism-based
[5] = test system: Candida albicans; assay: […] activity against Candida albicans at 10 ug/disk by disk diffusion method; assay type: functional, organism-based
[6] = test system: HeLa; assay: Cytotoxicity against human HeLa cells after 72 hrs by MTT assay; assay type: functional, cell-based
Summary of the method: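 Human cervical carcinoma HeLa cells were exposed for 72 h and viability read by MTT. IC50 values were reported in µg/mL, with doxorubicin and colchicine run as reference standards. Method followed an earlier report.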

SMILES	zone of inhibition at 10 µg/disc [1]	zone of inhibition at 10 µg/disc [2]	diameter of the inhibition zone (DIZ) [3]	Activity [4]	Activity [5]	IC50 [6]	zone of inhibition at 10 µg/disc ([3]; read-out: DIZ)
COC(=O)c1c(O)cc(O)cc1OC1=C(OC)C(=O)C(CC=C(C)C)=C(CC=C(C)C)C1=O [ATROVIRINONE]	6.5 mm	6.5 mm	inactive	inactive	inactive	15 µg/mL (≈ 32.9 µM)	
COc1cccc2c1C(=O)c1c(O)c3c(c(O)c1C2=O)C[C@@](O)(C(=O)CO)C[C@@H]3O[C@H]1C[C@H](N)[C@H](O)[C@H](C)O1 [DOXORUBICIN]						11 µg/mL (≈ 20.2 µM)	
CN[C@@H]1[C@H](O[C@H]2[C@H](O[C@H]3[C@H](O)[C@@H](O)[C@H](N=C(N)N)[C@@H](O)[C@@H]3N=C(N)N)O[C@@H](C)[C@]2(O)C=O)O[C@@H](CO)[C@H](O)[C@H]1O [STREPTOMYCIN]	13.5 mm	21 mm					12.5 mm
COc1cc2c(c(OC)c1OC)-c1ccc(OC)c(=O)cc1[C@@H](NC(C)=O)CC2 [COLCHICINE]						21 µg/mL (≈ 52.6 µM)	
COc1c(O)c(CC=C(C)C)c(CC=C(C)C)c2c1Oc1cc(O)cc(O)c1C(=O)O2 [ATROVIRISIDONE]	8 mm	7.5 mm	inactive	inactive	inactive	> 30 µg/mL	
